This note sets out measurements from ChEMBL document CHEMBL1126251, “alpha-Methylated analogues of triiodothyroalkanoic acids: synthesis and biological activity” (J Med Chem, 1992).

“And” between values parts separate entries of the source, which are not always exact repeats. Equal values may be shown once.

For experiment [1], the target named is T1, NADP-dependent malic enzyme (Rattus norvegicus) (UniProt P13697).
T1 sequence (whole entry): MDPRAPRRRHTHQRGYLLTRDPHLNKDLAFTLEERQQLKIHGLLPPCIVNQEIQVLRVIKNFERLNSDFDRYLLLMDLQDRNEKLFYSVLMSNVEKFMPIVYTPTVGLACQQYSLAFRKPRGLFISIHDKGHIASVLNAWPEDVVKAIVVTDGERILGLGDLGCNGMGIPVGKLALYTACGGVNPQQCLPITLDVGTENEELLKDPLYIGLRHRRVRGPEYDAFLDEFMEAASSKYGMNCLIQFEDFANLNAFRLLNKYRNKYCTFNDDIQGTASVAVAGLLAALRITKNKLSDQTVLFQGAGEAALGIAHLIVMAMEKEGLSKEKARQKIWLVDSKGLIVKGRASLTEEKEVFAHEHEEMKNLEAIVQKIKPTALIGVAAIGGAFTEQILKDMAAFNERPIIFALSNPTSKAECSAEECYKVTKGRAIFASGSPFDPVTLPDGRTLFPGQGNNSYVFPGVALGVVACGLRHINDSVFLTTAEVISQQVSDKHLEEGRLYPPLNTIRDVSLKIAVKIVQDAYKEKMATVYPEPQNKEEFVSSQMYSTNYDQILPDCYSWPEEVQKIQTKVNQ
Nature of the experiment: Effect on rat hepatic malic enzyme(ME) activity relative to L-T3.

For experiment [2], the species on record is Rattus norvegicus. Nature of the experiment: Affinity to rat hepatic nuclei relative to L-T3. Type of experiment: functional. The method in brief: (§1)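 Hepatic nuclear fraction from thyroidectomized rats in 0.25 M sucrose, 1.1 mM MgCl2, 2 mM EDTA, 5 mM DTT, 20 mM Tris pH 7.85 (83 μg DNA/mL). Incubated with [125I]-L-T3 (final 0.075 nM) and competitor at 0.025–100 nM, five to eight concentrations, quadruplicate. Nonspecific binding measured with 1 μM unlabeled T3. IC50 from Hill plot x-intercept; Ki calculated from IC50; relative affinity = Ki(L-T3)/Ki(analogue).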

Experiment [3] concerns the target T2, Glycerol-3-phosphate dehydrogenase [NAD(+)], cytoplasmic (Rattus norvegicus) (UniProt O35077).
T2 sequence (whole entry): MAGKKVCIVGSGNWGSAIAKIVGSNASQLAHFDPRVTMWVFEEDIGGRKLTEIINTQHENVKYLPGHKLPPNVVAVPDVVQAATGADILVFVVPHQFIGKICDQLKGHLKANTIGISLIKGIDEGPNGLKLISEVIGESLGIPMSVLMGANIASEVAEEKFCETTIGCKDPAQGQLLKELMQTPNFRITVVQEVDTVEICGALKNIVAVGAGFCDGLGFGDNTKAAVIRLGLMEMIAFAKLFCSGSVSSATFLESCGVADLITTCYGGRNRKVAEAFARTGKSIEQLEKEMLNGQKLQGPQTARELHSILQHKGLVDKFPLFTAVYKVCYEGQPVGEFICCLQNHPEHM
Nature of the experiment: Effect on rat hepatic alpha-glycerophosphate dehydrogenase (GPD) activity relative to L-T3.

In experiment [4] the target is T1, NADP-dependent malic enzyme (Rattus norvegicus). Nature of the experiment: Effect on rat hepatic Malic enzyme activity relative to L-T3.
The target of experiment [5] is T2, Glycerol-3-phosphate dehydrogenase [NAD(+)], cytoplasmic (Rattus norvegicus). Nature of the experiment: Effect on rat hepatic alpha-glycerophosphate dehydrogenase (GPD) activity 3 days after injection of 10e-6 mol/kg.
Experiment [6] shares this target. Nature of the experiment: Effect on rat hepatic alpha-glycerophosphate dehydrogenase (GPD) activity 3 days after injection of 10e-5 mol/kg.
In experiment [7] the target is T1, NADP-dependent malic enzyme (Rattus norvegicus). Nature of the experiment: Effect on rat hepatic malic enzyme(ME) activity 3 days after injection of 10e-6 mol/kg. The method in brief: (§2)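 Liver homogenized in 0.25 M sucrose, 1 mM EDTA, 100 mM Tris pH 7.5, then spun at 2000g and 40000g to give cytoplasmic fraction. Malic enzyme activity followed as NADP+ reduction at 340 nm, normalized to Bradford protein. Reported as increase over vehicle controls, nmol/min per mg protein. Two rats per dose, duplicate assays.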

Experiment [8] shares this target. Nature of the experiment: Effect on rat hepatic Malic enzyme activity 3 days after injection of 10e-5 mol/kg. The method in brief: as §2
Experiment [9] has as its target T2, Glycerol-3-phosphate dehydrogenase [NAD(+)], cytoplasmic (Rattus norvegicus). Nature of the experiment: Effect on rat hepatic glycerophosphate dehydrogenase alpha (GPD) activity relative to L-T3.
Experiment [10] deals with T1, NADP-dependent malic enzyme (Rattus norvegicus). Nature of the experiment: Effect on rat hepatic Malic enzyme activity 3 days after injection of 10e-6 mol/kg. The gist of the method:
as §2

For experiment [11], the system named is Rattus norvegicus. Nature of the experiment: Effect on the plasma cholesterol levels after subcutaneous administration of 8 nmol/kg in Dawley rats. Type of experiment: functional. Details: unit: mg/dL. The method in brief:
(§3)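 Normal Sprague-Dawley rats (265 ± 10 g) on pellet diet with 2% cholesterol and 1% cholic acid for 7 days, given daily subcutaneous injections at 4–16 nmol/kg. Five rats per group; values in mg/dL ± SD. Significance tested against vehicle-treated cholesterol-diet controls.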

Experiment [12] deals with Rattus norvegicus. Nature of the experiment: Effect on the plasma cholesterol levels after subcutaneous administration of 16 nmol/kg in Dawley rats. p < 0.01. Type of experiment: functional. The gist of the method:
as §3

The test system of experiment [13] is Rattus norvegicus. Nature of the experiment: Effect on the plasma cholesterol levels after subcutaneous administration of 4 nmol/kg in Dawley rats. The class given is functional. The method in brief:
as §3

The species entered for experiment [14] is Rattus norvegicus. Nature of the experiment: (§4) In vitro concentration required to displace [125I]L-T3 from rat hepatic nuclei. Type of experiment: functional, organism-based. The gist of the method: as §1
The nature of experiment [15]: Affinity to rat hepatic nuclei relative to L-T3 (Thyroid receptor). The method in brief: as §1
Experiment [16] can be described thus: In vitro concentration required to displace [125I]L-T3 from Thyroid receptor of rat hepatic nuclei. The method in brief:
as §1

A short description of experiment [17]: as §4.
The target of experiment [18] is T2, Glycerol-3-phosphate dehydrogenase [NAD(+)], cytoplasmic (Rattus norvegicus). Nature of the experiment: Effect on rat hepatic glycerophosphate dehydrogenase alpha (GPD) activity 3 days after injection of 10e-6 mol/kg.
In experiment [19] the test system is Rattus norvegicus. Nature of the experiment: Effect on the plasma cholesterol levels after subcutaneous administration of 16 nmol/kg in Dawley rats. The class given is functional. The gist of the method:
as §3

As to `O=C(O)Cc1cc(I)c(Oc2ccc(O)c(I)c2)c(I)c1` [TIRATRICOL], the L-T3 in [1] and in [3] was 69% in each case. Besides, in the experiment filed under Rattus norvegicus [2], the T3 is recorded as 199%. Further, the ME increase (nM min-1 mg-1) amounted to 22.5 in experiment [4] and 13 in experiment [7]. Further, the GDP activity (nM min-1 mg-1) was determined as 4.8 in experiment [5] and 12.9 in experiment [6].
For the compound `O=C(O)CCc1cc(I)c(Oc2ccc(O)c(I)c2)c(I)c1` [THYROPROPIC ACID], the figures for the ME increase (nM min-1 mg-1) in experiment [8] and in experiment [10] were 12.9 and 5.5, respectively. Besides, the L-T3 was determined as 36% in [4] and 43% in experiment [9]. Besides, the values for the Activity with Rattus norvegicus [11] and in the experiment on Rattus norvegicus [12] were 285 and 202, respectively.
On to `CC(C(=O)O)c1cc(I)c(Oc2ccc(O)c(I)c2)c(I)c1` (racemic) [listing 1 of 2 here], for which the values for the Activity with Rattus norvegicus [13] and with Rattus norvegicus [11] were 259 and 216, respectively. Moreover, the affinity in the experiment listed under Rattus norvegicus [14], expressed as Ki, was 9.03 nM. In the experiment filed under Rattus norvegicus [2], the T3 was determined as 17%.
As to `CC(N)(Cc1cc(I)c(Oc2cc(I)c(O)c(I)c2)c(I)c1)C(=O)O` (stereo not given), the Relative affinity in experiment [15] stood at 2%. The Ki (usually the equilibrium dissociation constant of an inhibitor or competing ligand from its target) in [16] was 63.3 nM.
For the compound `CC(Cc1cc(I)c(Oc2ccc(O)c(I)c2)c(I)c1)C(=O)O` (racemic), the ME increase (nM min-1 mg-1) in experiment [8] turned out to be 18.6; in [10], 13.1. The compound also displayed a T3 in the experiment filed under Rattus norvegicus [2] of 61%. Besides, the L-T3 worked out at 62% in experiment [4] and 77% in [9]. Besides, in experiment [17], the affinity corresponds to a Ki of 2.56 nM. For the same compound, the GDPactivity (nM min-1 mg-1) in experiment [18] was 7.8 and 12.1.
Consider `CC(Cc1cc(I)c(Oc2cc(I)c(O)c(I)c2)c(I)c1)C(=O)O` (racemic), for which the figures for the ME increase (nM min-1 mg-1) in experiment [8] and in experiment [10] were 14.7 and 6.8, respectively. Besides, in the experiment listed under Rattus norvegicus [2], the T3 was 12%. The figures for the L-T3 in experiment [4] and in experiment [9] were 42% and 36%, respectively. The affinity in experiment [17], expressed as Ki, was 13 nM.
With `N[C@@H](Cc1cc(I)c(Oc2ccc(O)c(I)c2)c(I)c1)C(=O)O` [LIOTHYRONINE], the Activity in the experiment on Rattus norvegicus [13] came to 251; in the experiment on Rattus norvegicus [19], 101; with Rattus norvegicus [11] it was 138. The ME increase (nM min-1 mg-1) turned out to be 31.8 in [8] and 19.5 in experiment [10]. The compound further yielded a T3 in the experiment filed under Rattus norvegicus [2] of 100%. For the same compound, the L-T3 in [4] and in experiment [9] was 100% in each case. Moreover, in experiment [18], the GDPactivity (nM min-1 mg-1) is 7.5 and 18.3.
As to `CC(C(=O)O)c1cc(I)c(Oc2ccc(O)c(I)c2)c(I)c1` (stereo in doubt), the Activity with Rattus norvegicus [13] came to 262; in the experiment on Rattus norvegicus [19], 119; in the experiment with Rattus norvegicus [11], 147.
With `CC(C(=O)O)c1cc(I)c(Oc2ccc(O)c(I)c2)c(I)c1` (racemic) [listing 2 of 2 here], the figures for the L-T3 in experiment [1] and in [3] were 41% and 31%, respectively. Moreover, the figures for the ME increase (nM min-1 mg-1) in experiment [4] and in experiment [7] were 15.5 and 5.6, respectively. For the same compound, the results for the GDP activity (nM min-1 mg-1) in experiment [5] and in experiment [6] were 1.5 and 6.6, respectively.
